Results as given in ChEMBL document CHEMBL4364284, “Design, Synthesis, and Efficacy Testing of Nitroethylene- and 7-Nitrobenzoxadiazol-Based Flavodoxin Inhibitors against Helicobacter pylori Drug-Resistant Clinical Strains and in Helicobacter pylori-Infected Mice” (J Med Chem, 2019).
Values after ≈ are worked out from the molar mass of the structure shown. Active and inactive are the calls of the source. No cut-off for these calls is given here.

Legend:
[1] = Therapeutic index, ratio of MCC50 for human HeLa cells to MIC for inhibition of flavodoxin in Mnz-resistant Helicobacter pylori NCTC 11637 ATCC 43504 assessed as reduction in bacterial growth; type: toxicity; details: read-out: TI
How it was run: (§1)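 TI is MCC50/MIC. For MCC50, HeLa cells (30 000/well, DMEM with 10% FBS) were exposed to compound at 25–1000 μM final. Viability by XTT at 450/650 nm; MCC50 is the concentration giving 50% lysis from viability curves. Run twice in triplicate.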

[2] = Toxicity in NMRI mouse infected with Helicobacter pylori SS1 assessed as change in appetite at 10 to 20 mg/100g, po administered daily via gavage for 8 days starting from 1 week post-infection; type: organism-based; details: in vivo
How it was run: (§2)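 Female 6-week-old SPF NMRI mice infected orogastrically with Hp SS1 on days 1 and 3. Compound in 5–10% DMSO/olive oil (100 μL) given by daily oral gavage for 8 days from day 8. Body weight and appetite were monitored during treatment; infected controls received vehicle alone.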

[3] = target: T1, Flavodoxin (Helicobacter pylori (strain ATCC 700392 / 26695) (Campylobacter pylori)) (UniProt O25776); assay: Inhibition of flavodoxin in Helicobacter pylori ATCC 700392 26695 assessed as reduction in bacterial growth measured after 48 hrs by resazurin staining-based microdilution method; details: Helicobacter pylori 26695
T1 sequence (whole entry): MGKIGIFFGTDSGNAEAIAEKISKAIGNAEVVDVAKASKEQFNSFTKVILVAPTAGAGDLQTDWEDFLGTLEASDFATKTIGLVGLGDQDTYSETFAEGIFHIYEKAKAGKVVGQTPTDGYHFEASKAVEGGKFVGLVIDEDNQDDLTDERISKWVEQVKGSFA
How it was run: (§3)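 Broth microdilution in brain heart infusion with 4% FBS. Inoculum diluted to OD600 0.01. Two-fold dilutions from a DMSO stock cover 64–0.031 μg/mL, with DMSO ≤1% v/v. Incubated 48 h at 37 °C under microaerophilic conditions. MIC is the lowest concentration giving complete growth inhibition, read by resazurin colour change and confirmed by spotting on blood agar. Run twice in triplicate.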

[4] = Toxicity in NMRI mouse infected with Helicobacter pylori SS1 assessed as change in body weight at 10 to 20 mg/100g, po administered daily via gavage for 8 days starting from 1 week post-infection; type: organism-based; details: in vivo; how it was run: as §2
[5] = target: T1, Flavodoxin (Helicobacter pylori (strain ATCC 700392 / 26695) (Campylobacter pylori)); assay: Binding affinity to Helicobacter pylori flavodoxin by isothermal titration calorimetric method
[6] = Therapeutic index, ratio of MCC50 for human HeLa cells to MIC for inhibition of flavodoxin in Helicobacter pylori ATCC 700392 26695 assessed as reduction in bacterial growth; type: toxicity; details: HeLa cells versus Helicobacter pylori ATCC 700392 26695, read-out: TI; how it was run: as §1
[7] = Cytotoxicity against human HeLa cells assessed as reduction in cell viability by XTT assay; type: cell-based; details: read-out: MCC50
How it was run: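 HeLa cells grown in DMEM with 10% FBS, penicillin and streptomycin at 37 °C, 5% CO2; 30 000 cells/well. XTT viability read at 450 and 650 nm. MCC50 (50% lysis) came from viability-versus-concentration curves. Two experiments, each in triplicate.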

Staphylococcus aureus = assay: Effect on growth of Staphylococcus aureus ATCC 1228 after 48 hrs by resazurin-dye based microdilution assay; type: organism-based
Escherichia coli = assay: Effect on growth of Escherichia coli DH5[alpha] after 48 hrs by resazurin-dye based microdilution assay; type: organism-based
[8] = Therapeutic index, ratio of MCC50 for human HeLa cells to MIC for inhibition of flavodoxin in Helicobacter pylori SS1 assessed as reduction in bacterial growth; type: toxicity; details: HeLa cells versus Helicobacter pylori SS1, read-out: TI; how it was run: as §1
Helicobacter pylori [9] = assay: Antibacterial activity against Helicobacter pylori SS1 infected in NMRI mouse assessed as bacterial eradication at 10 mg/100g, po administered daily via gavage for 8 days starting from 1 week post-infection and measured 8 days post-last dose; type: functional, organism-based
How it was run: (§4)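 Female 6-week-old SPF NMRI mice, seven per condition, infected orogastrically on days 1 and 3 with 100 μL Hp SS1 (5 × 10^8 CFU/mL). From day 8, 100 μL compound in 5–10% DMSO/95–90% olive oil by daily oral gavage for 8 days. Infected controls got vehicle. Killed day 24; stomach homogenates plated 5 days at 37 °C microaerophilic; CFU/g tissue versus control. Mann-Whitney U and unpaired t tests, p ≤ 0.05.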

[10] = target: T1, Flavodoxin (Helicobacter pylori (strain ATCC 700392 / 26695) (Campylobacter pylori)); assay: Inhibition of flavodoxin in Helicobacter pylori SS1 assessed as reduction in bacterial growth measured after 48 hrs by resazurin staining-based microdilution method; how it was run: as §3
[11] = target: T1, Flavodoxin (Helicobacter pylori (strain ATCC 700392 / 26695) (Campylobacter pylori)); assay: Binding affinity to Helicobacter pylori flavodoxin by thermal upshift assay
Helicobacter pylori [12] = assay: Antibacterial activity against Helicobacter pylori SS1 infected in NMRI mouse assessed as reduction in gastric colonization at 10 mg/100g, po administered daily via gavage for 8 days starting from 1 week post-infection and measured 8 days post-last dose; type: functional, organism-based; how it was run: as §4
[13] = Toxicity in NMRI mouse assessed as change in body weight at 10 to 20 mg/100g, po administered daily via gavage for 8 days; type: organism-based; details: in vivo, 192 h
[14] = target: T1, Flavodoxin (Helicobacter pylori (strain ATCC 700392 / 26695) (Campylobacter pylori)); assay: Inhibition of flavodoxin in Mnz-resistant Helicobacter pylori NCTC 11637 ATCC 43504 assessed as reduction in bacterial growth measured after 48 hrs by resazurin staining-based microdilution method; details: Helicobacter pylori NCTC 11637 = CCUG 17874 = ATCC 43504; how it was run: as §3
[15] = Toxicity in NMRI mouse infected with Helicobacter pylori SS1 assessed as change in body weight at 1 to 20 mg/100g, po administered daily via gavage for 8 days starting from 1 week post-infection; type: organism-based; details: in vivo
How it was run: (§5)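 Compound in 5–10% DMSO/olive oil (100 μL) given by daily oral gavage for 8 days from day 8. Body weight and appetite were monitored during treatment; infected controls received vehicle alone.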

[16] = Toxicity in NMRI mouse infected with Helicobacter pylori SS1 assessed as change in appetite at 1 to 20 mg/100g, po administered daily via gavage for 8 days starting from 1 week post-infection; type: organism-based; details: in vivo; how it was run: as §5
[17] = Therapeutic index, ratio of MCC50 for human HeLa cells to MIC for inhibition of flavodoxin in metronidazole-resistant Helicobacter pylori isolate 2 assessed as reduction in bacterial growth; type: toxicity; details: read-out: TI; how it was run: as §1
[18] = Therapeutic index, ratio of MCC50 for human HeLa cells to MIC for inhibition of flavodoxin in clarithromycin/metronidazole-resistant Helicobacter pylori isolate 4 assessed as reduction in bacterial growth; type: toxicity; details: read-out: TI; how it was run: as §1
[19] = Stability of the compound in DMSO-d6 at pH 1 incubated for 19 hrs under shaking condition by 1H-NMR analysis; type: physicochemical; details: pH 1, 19 h
Helicobacter pylori [20] = assay: Antibacterial activity against Helicobacter pylori SS1 infected in NMRI mouse assessed as bacterial eradication at 10 mg/100g, po administered daily via gavage for 8 days starting from 1 week post-infection and measured 8 days post-last dose relative to control; type: functional
How it was run: (§6)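 From day 8, 100 μL compound in 5–10% DMSO/95–90% olive oil by daily oral gavage for 8 days. Infected controls got vehicle. Killed day 24; stomach homogenates plated 5 days at 37 °C microaerophilic; CFU/g tissue versus control. Mann-Whitney U and unpaired t tests, p ≤ 0.05.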

[21] = Therapeutic index, ratio of MCC50 for human HeLa cells to MIC for inhibition of flavodoxin in rifampicin-resistant Helicobacter pylori isolate 5 assessed as reduction in bacterial growth; type: toxicity; details: read-out: TI; how it was run: as §1
Helicobacter pylori [22] = assay: Antibacterial activity against Helicobacter pylori SS1 infected in NMRI mouse assessed as reduction in gastric colonization at 1 to 20 mg/100g, po administered daily via gavage for 8 days starting from 1 week post-infection and measured 8 days post-last dose; type: functional, organism-based; how it was run: as §4
[23] = Therapeutic index, ratio of MCC50 for human HeLa cells to MIC for inhibition of flavodoxin in metronidazole-resistant Helicobacter pylori isolate 3 assessed as reduction in bacterial growth; type: toxicity; details: read-out: TI; how it was run: as §1
[24] = Toxicity in NMRI mouse assessed as change in body weight at 1 to 20 mg/100g, po administered daily via gavage for 8 days; type: organism-based; details: in vivo, 192 h
[25] = Therapeutic index, ratio of MCC50 for human HeLa cells to MIC for inhibition of flavodoxin in metronidazole-resistant Helicobacter pylori isolate 1 assessed as reduction in bacterial growth; type: toxicity; details: read-out: TI; how it was run: as §1
Helicobacter pylori [26] = assay: Antibacterial activity against Helicobacter pylori SS1 infected in NMRI mouse assessed as bacterial eradication at 20 mg/100g, po administered daily via gavage for 8 days starting from 1 week post-infection and measured 8 days post-last dose relative to control; type: functional; how it was run: as §6
[27] = Therapeutic index, ratio of MCC50 for human HeLa cells to MIC for inhibition of flavodoxin in clarithromycin/metronidazole-resistant Helicobacter pylori isolate 6 assessed as reduction in bacterial growth; type: toxicity; details: read-out: TI; how it was run: as §1

Row | SMILES | selectivity ratio [1] | MIC [3] | Activity [5] | selectivity ratio [6] | CC50 [7] | Activity (Staphylococcus aureus) | Activity (Escherichia coli) | selectivity ratio [8] | MIC [10] | Activity [11] | MIC [14] | other results
1 | O/N=C1\Cc2cc(Cl)cc(Cl)c2OC1c1ccc(F)cc1 (stereo not given) | 19 | 6.1 µM (≈ 1.99 µg/mL) | Active | 19 | 117 µM | Non-Toxic | Non-Toxic | 10 | 12 µM (≈ 3.91 µg/mL) | Active | 6.1 µM (≈ 1.99 µg/mL) | Activity [2]: Non-Toxic; Activity [4]: Non-Toxic; Activity (Helicobacter pylori [9]): inactive; Activity (Helicobacter pylori [12]): Active; Activity [13]: Non-Toxic
2 | COc1ccc(C[S+]([O-])c2ccc(N)c3nonc23)cc1 (stereo not given) | > 19 | 26 µM (≈ 7.89 µg/mL) | Active | > 39 | > 1000 µM | Non-Toxic | Non-Toxic | > 9.5 | 105 µM (≈ 31.9 µg/mL) | Active | 53 µM (≈ 16.1 µg/mL) | Activity [15]: Non-Toxic; Activity [16]: Non-Toxic; selectivity ratio [17]: 9.5; selectivity ratio [18]: 9.5; Stability [19]: Stable; Activity (Helicobacter pylori [20]): 5%; selectivity ratio [21]: 9.5; Activity (Helicobacter pylori [22]): Active; selectivity ratio [23]: 9.5; Activity [24]: Non-Toxic; selectivity ratio [25]: 9.5; Activity (Helicobacter pylori [26]): 60%; selectivity ratio [27]: 9.5
